ChEMBL document CHEMBL1157068, “Crossbyanols A-D, toxic brominated polyphenyl ethers from the Hawai'ian bloom-forming Cyanobacterium Leptolyngbya crossbyana” (J Nat Prod, 2010)
Converted amounts (≈) assume the structure as drawn. The source made the active and inactive calls. The rule behind the calls is not given here.

What was measured:
[1] = Activation of voltage-gated sodium channel in mouse Neuro2a cells after 16 hrs by MTT assay; type: cell-based; conditions: N2a
In short: (§1)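 Neuro2a cells plated at 3.0×10^5 cells/mL in RPMI 1640 with 10% FBS and 1% pen/strep, 200 µL/well, recovered overnight (37 °C, 5% CO2). DMSO stocks (10 mg/mL) diluted in serum-free RPMI to a final 20 µg/mL. Bottom half of plate got 5 mM ouabain plus 150 µM veratridine in PBS/5 mM HCl; top half PBS/HCl only for general toxicity. Brevetoxin-2 positive control. MTT after ~16 h, read at 570/630 nm.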

Neuro2a [2] = experiment: Inhibition of voltage-gated sodium channel in mouse Neuro2a cells at 20 ug/ml after 24 hrs by MTT assay; type: cell-based
Artemia salina = experiment: Toxicity in Artemia salina after 24 hrs; type: organism-based
In short: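 Artemia salina eggs hatched over 24 h; about 20 nauplii in ~0.5 mL seawater added per well holding sample in 50 µL EtOH plus 4.5 mL artificial seawater. Final concentrations 1, 5 and 25 ppm, controls and samples in triplicate. Live and dead counted after 24 h at 28 °C.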

NCI-H460 = experiment: Cytotoxicity against human H460 cells after 48 hrs by MTT assay; type: functional, cell-based
In short: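 H-460 cells at 3.33×10^4 cells/mL in RPMI 1640 with FBS and 1% pen/strep, 180 µL/well, recovered overnight (37 °C, 5% CO2). DMSO stocks (10 mg/mL) diluted in serum-free RPMI to final 30 or 3 µg/mL; serum-free medium as negative control. ~48 h incubation, then MTT, absorbance read at 570 and 630 nm.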

Staphylococcus aureus = experiment: Antibacterial activity against methicillin-resistant Staphylococcus aureus after 24 hrs by optical density method; type: functional
In short: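 MRSA grown on GYT medium for 24 h at 37 °C, then inoculated into GYT medium containing serial dilutions of compound and incubated 24 h at 37 °C. Growth read as optical density at 600 nm. MIC taken as the lowest concentration inhibiting bacterial growth.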

Neuro2a [3] = experiment: Activation of voltage-gated sodium channel in mouse Neuro2a cells at 20 ug/ml after 16 hrs by MTT assay; type: cell-based; in short: as §1

Structure (SMILES): Oc1ccc(Oc2cc(Br)c(Oc3ccc(O)c(Oc4ccc(Br)cc4Br)c3Br)c(Oc3ccc(Br)cc3Br)c2)cc1Br [CROSSBYANOL A]
- IC50 [1]: 20 µg/mL (≈ 19.4 µM)
- inhibition (Neuro2a [2]): inactive
- Activity (Artemia salina; artemia salina, in vivo, 24 h): Non-toxic
- IC50 (NCI-H460; NCI-H460, 48 h): 30 µg/mL (≈ 29.1 µM)
- Activity (Staphylococcus aureus): inactive

Structure (SMILES): O=S(=O)(O)Oc1ccc(Oc2cc(Br)c(Oc3ccc(OS(=O)(=O)O)c(Oc4ccc(Br)cc4Br)c3Br)c(Oc3ccc(Br)cc3Br)c2)cc1Br [CROSSBYANOL B]
- inhibition (Neuro2a [2]): inactive
- IC50 (Artemia salina): 2.8 ppm
- Activity (NCI-H460): inactive
- MIC (Staphylococcus aureus): 2 µg/mL (≈ 1.68 µM)
- Activity (Neuro2a [3]): inactive

Structure (SMILES): O=S(=O)(O)Oc1ccc(Oc2c(Br)cc(Oc3ccc(O)c(Br)c3)cc2Oc2ccc(Br)cc2Br)c(Br)c1Oc1ccc(Br)cc1Br
- inhibition (Neuro2a [2]): inactive
- Activity (NCI-H460): inactive
- Activity (Staphylococcus aureus): inactive
- Activity (Neuro2a [3]): inactive

Structure (SMILES): O=S(=O)(O)Oc1ccc(Oc2cc(Br)c(Oc3ccc(O)c(Oc4ccc(Br)cc4Br)c3Br)c(Oc3ccc(Br)cc3Br)c2)cc1Br
- inhibition (Neuro2a [2]): inactive
- Activity (NCI-H460): inactive
- Activity (Staphylococcus aureus): inactive
- Activity (Neuro2a [3]): inactive
